Source: ChEMBL document CHEMBL4229473, “Discovery of novel leucyladenylate sulfamate surrogates as leucyl-tRNA synthetase (LRS)-targeted mammalian target of rapamycin complex 1 (mTORC1) inhibitors” (Bioorg Med Chem, 2018)
Active and inactive are the calls of the source. No cut-off for these calls is given here.

Experiments:
[1] = tested on: A549; test: Cytotoxicity against human A549 cells assessed as growth inhibition after 72 hrs by SRB assay; type: functional, cell-based; settings: A549, 72 h
How it was run: (§1)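 Growth-inhibition IC50 values in a panel of cancer lines: A549 (lung), HCT116 (colon), K562 (leukemia), MDA-MB-231 (breast), SK-Hep-1 (liver) and SNU638 (stomach), plus MRC5 (described as normal lung epithelial cells). Etoposide was run in parallel as the positive control.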

[2] = tested on: HCT-116; test: Cytotoxicity against human HCT116 cells assessed as growth inhibition after 72 hrs by SRB assay; type: functional, cell-based; settings: HCT-116, 72 h; how it was run: as §1
[3] = tested on: K562; test: Cytotoxicity against human K562 cells assessed as growth inhibition after 72 hrs by SRB assay; type: functional, cell-based; settings: K562, 72 h; how it was run: as §1
[4] = target: Leucine--tRNA ligase, cytoplasmic (Homo sapiens) (UniProt Q9P2J5); test: Inhibition of LRS-mediated mTORC1 activation in HEK293 cells assessed as decrease in leucine-induced S6K phosphorylation at T389 at 100 uM treated prior to leucine induction measured after 10 mins by Western blot method; type: cell-based
How it was run: (§2)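 Dose-dependent series in HEK293 cells. Compounds were given as pretreatment at several concentrations, then leucine was added for 10 min to activate mTORC1. Western blots were probed for phospho-S6K, S6K, LRS, mTOR and phospho-mTOR.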

[5] = tested on: MDA-MB-231; test: Cytotoxicity against human MDA-MB-231 cells assessed as growth inhibition after 72 hrs by SRB assay; type: functional, cell-based; settings: MDA-MB-231, 72 h; how it was run: as §1
[6] = target: Leucine--tRNA ligase, cytoplasmic (Homo sapiens) (UniProt Q9P2J5); test: Inhibition of LRS-mediated mTORC1 activation in HEK293 cells assessed as decrease in leucine-induced S6K phosphorylation at T389 at 200 uM treated prior to leucine induction measured after 10 mins by Western blot method; type: cell-based
How it was run: (§3)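 HEK293 cells were pretreated at one fixed level: test agents at 200 μM, rapamycin at 100 nM or leucinol at 800 μM. mTORC1 was then activated by adding leucine for 10 min. Lysates were Western blotted for phospho-S6K, total S6K, LRS, mTOR and phospho-mTOR.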

[7] = tested on: MRC5; test: Cytotoxicity against human MRC5 cells assessed as growth inhibition after 72 hrs by SRB assay; type: cell-based; settings: MRC5, 72 h; how it was run: as §1
[8] = tested on: SK-HEP1; test: Cytotoxicity against human SKHEP1 cells assessed as growth inhibition after 72 hrs by SRB assay; type: functional, cell-based; settings: SK-HEP1, 72 h; how it was run: as §1
[9] = tested on: HEK293; test: Effect on LRS expression in HEK293 cells at 20 to 200 uM treated prior to leucine addition measured after 10 mins by Western blot method; type: functional, cell-based; settings: Homo sapiens; how it was run: as §2
[10] = tested on: SNU-638; test: Cytotoxicity against human SNU638 cells assessed as growth inhibition after 72 hrs by SRB assay; type: functional, cell-based; settings: SNU-638, 72 h; how it was run: as §1
[11] = tested on: HEK293; test: Effect on mTOR expression in HEK293 cells at 20 to 200 uM treated prior to leucine addition measured after 10 mins by Western blot method; type: functional, cell-based; settings: Homo sapiens; how it was run: as §2
[12] = target: Serine/threonine-protein kinase mTOR (Homo sapiens) (UniProt P42345); test: Inhibition of mTOR phosphorylation in HEK293 cells at 20 to 200 uM treated prior to leucine addition measured after 10 mins by Western blot method; type: cell-based; how it was run: as §2
[13] = tested on: HEK293; test: Effect on S6K expression in HEK293 cells at 20 to 200 uM treated prior to leucine addition measured after 10 mins by Western blot method; type: functional, cell-based; settings: Homo sapiens; how it was run: as §2
[14] = target: Leucine--tRNA ligase, cytoplasmic (Homo sapiens) (UniProt Q9P2J5); test: Inhibition of LRS-mediated mTORC1 activation in HEK293 cells assessed as decrease in leucine-induced S6K phosphorylation at T389 at 800 uM treated prior to leucine induction measured after 10 mins by Western blot method; type: cell-based; how it was run: as §3
[15] = tested on: HEK293; test: Effect on mTOR expression in HEK293 cells at 200 uM treated prior to leucine addition measured after 10 mins by Western blot method; type: functional, cell-based; settings: Homo sapiens; how it was run: as §3
[16] = target: Serine/threonine-protein kinase mTOR (Homo sapiens) (UniProt P42345); test: Inhibition of mTOR phosphorylation in HEK293 cells at 200 uM treated prior to leucine addition measured after 10 mins by Western blot method; type: cell-based; how it was run: as §3
[17] = tested on: HEK293; test: Effect on S6K expression in HEK293 cells at 200 uM treated prior to leucine addition measured after 10 mins by Western blot method; type: functional, cell-based; settings: Homo sapiens; how it was run: as §3
[18] = tested on: HEK293; test: Effect on LRS expression in HEK293 cells at 200 uM treated prior to leucine addition measured after 10 mins by Western blot method; type: functional, cell-based; settings: Homo sapiens; how it was run: as §3
[19] = target: Leucine--tRNA ligase, cytoplasmic (Homo sapiens) (UniProt Q9P2J5); test: Inhibition of LRS-mediated mTORC1 activation in HEK293 cells assessed as decrease in leucine-induced S6K phosphorylation at T389 at 100 nM treated prior to leucine induction measured after 10 mins by Western blot method; type: cell-based; how it was run: as §3
[20] = target: Leucine--tRNA ligase, cytoplasmic (Homo sapiens) (UniProt Q9P2J5); test: Inhibition of LRS-mediated mTORC1 activation in HEK293 cells assessed as decrease in leucine-induced S6K phosphorylation at T389 treated prior to leucine induction measured after 10 mins by Western blot method; type: cell-based; how it was run: as §2
[21] = target: Leucine--tRNA ligase, cytoplasmic (Homo sapiens) (UniProt Q9P2J5); test: Inhibition of LRS aminooleucylation in HEK293 cells assessed as residual activity; type: cell-based

Sequence of Leucine--tRNA ligase, cytoplasmic (Homo sapiens) (Q9P2J5 whole entry, looked up): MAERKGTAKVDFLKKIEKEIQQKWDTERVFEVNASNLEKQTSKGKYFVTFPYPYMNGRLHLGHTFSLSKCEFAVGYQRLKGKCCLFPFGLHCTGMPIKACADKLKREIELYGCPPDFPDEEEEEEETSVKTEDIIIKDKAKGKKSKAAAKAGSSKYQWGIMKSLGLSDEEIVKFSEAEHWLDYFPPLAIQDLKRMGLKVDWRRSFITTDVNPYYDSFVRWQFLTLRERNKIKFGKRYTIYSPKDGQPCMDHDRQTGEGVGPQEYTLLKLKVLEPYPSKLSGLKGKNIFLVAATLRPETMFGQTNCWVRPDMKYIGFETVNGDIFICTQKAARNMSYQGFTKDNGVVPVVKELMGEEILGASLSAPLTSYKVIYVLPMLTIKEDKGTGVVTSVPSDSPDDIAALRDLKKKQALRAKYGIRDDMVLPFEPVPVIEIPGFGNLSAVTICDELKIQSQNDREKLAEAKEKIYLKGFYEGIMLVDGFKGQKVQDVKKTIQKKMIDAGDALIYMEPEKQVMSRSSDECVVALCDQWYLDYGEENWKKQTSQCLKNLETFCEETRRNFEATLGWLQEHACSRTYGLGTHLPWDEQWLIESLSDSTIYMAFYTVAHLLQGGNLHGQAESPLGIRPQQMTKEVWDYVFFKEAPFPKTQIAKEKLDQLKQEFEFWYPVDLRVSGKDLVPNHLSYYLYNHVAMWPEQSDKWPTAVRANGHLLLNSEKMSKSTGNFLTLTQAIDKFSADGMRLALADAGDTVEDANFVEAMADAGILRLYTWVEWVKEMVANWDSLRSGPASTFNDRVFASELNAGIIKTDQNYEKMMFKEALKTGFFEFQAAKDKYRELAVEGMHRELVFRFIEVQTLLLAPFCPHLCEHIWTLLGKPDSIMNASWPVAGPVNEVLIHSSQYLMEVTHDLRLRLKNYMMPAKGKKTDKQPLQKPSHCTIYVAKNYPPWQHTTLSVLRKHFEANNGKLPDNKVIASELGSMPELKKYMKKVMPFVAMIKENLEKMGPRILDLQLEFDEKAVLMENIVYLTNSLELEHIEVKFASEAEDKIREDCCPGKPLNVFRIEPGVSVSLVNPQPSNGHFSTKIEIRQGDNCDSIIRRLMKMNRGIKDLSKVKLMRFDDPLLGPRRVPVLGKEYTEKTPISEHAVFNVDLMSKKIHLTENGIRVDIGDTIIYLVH

SMILES | inhibition [6] | inhibition [12] | inhibition [16] | IC50 [1] | IC50 [2] | IC50 [3] | IC50 [5] | IC50 [7] | IC50 [8] | Activity [9] | IC50 [10] | Activity [11] | Activity [13] | Activity [15] | Activity [17] | Activity [18] | further results
CC(C)C[C@H](N)CO |  |  |  |  |  |  |  |  |  |  |  |  |  |  |  |  | inhibition [14]: Active
COc1cc2ncnc(Nc3ccc(F)c(Cl)c3)c2cc1OCCOS(=O)(=O)NC(=O)[C@@H](N)CC(C)C | inactive |  | inactive |  |  |  |  |  |  |  |  |  |  | inactive | inactive | inactive | 
COc1cc2ncnc(Nc3ccc(F)c(Cl)c3)c2cc1OS(=O)(=O)NC(=O)[C@@H](N)CC(C)C | Active |  | inactive |  |  |  |  |  |  |  |  |  |  | inactive | inactive | inactive | 
CO[C@H]1C[C@@H]2CC[C@@H](C)[C@@](O)(O2)C(=O)C(=O)N2CCCC[C@H]2C(=O)O[C@H]([C@H](C)C[C@@H]2CC[C@@H](O)[C@H](OC)C2)CC(=O)[C@H](C)/C=C(\C)[C@@H](O)[C@@H](OC)C(=O)[C@H](C)C[C@H](C)/C=C/C=C/C=C/1C |  |  |  |  |  |  |  |  |  |  |  |  |  |  |  |  | inhibition [19]: Active
COc1cc2ncnc(Nc3ccc(F)c(Cl)c3)c2cc1OCCOC(=O)[C@@H](O)CC(C)C |  | inactive |  | 3.16 µM | 3.12 µM | 3.89 µM | 2.05 µM | 1.12 µM | 1.39 µM | inactive | 3.41 µM | inactive | inactive |  |  |  | inhibition [20]: Dose-dependent effect; Activity [21]: > 70%
COc1cc2ncnc(Nc3ccc(F)c(Cl)c3)c2cc1OCCOS(=O)(=O)NC(=O)[C@@H](O)CC(C)C | inactive |  | inactive |  |  |  |  |  |  |  |  |  |  | inactive | inactive | inactive | 
COc1cc2ncnc(Nc3ccc(F)c(Cl)c3)c2cc1OCCNC(=O)[C@@H](N)CC(C)C | Active | inactive |  | 2.79 µM | 4.24 µM | 3.83 µM | 4.59 µM | > 20 µM | 2.21 µM | inactive | 2.97 µM | inactive | inactive |  |  |  | inhibition [4]: inactive; Activity [21]: > 70%

Further lines, with some results ahead:

inhibition [6] | inhibition [12] | inhibition [16] | SMILES | IC50 [1] | IC50 [2] | IC50 [3] | IC50 [5] | IC50 [7] | IC50 [8] | Activity [9] | IC50 [10] | Activity [11] | Activity [13] | Activity [15] | Activity [17] | Activity [18] | further results
Active | inactive |  | COc1cc2ncnc(Nc3ccc(F)c(Cl)c3)c2cc1OCCOC(=O)[C@@H](N)CC(C)C | 3.59 µM | 3.97 µM | 4.01 µM | 3.65 µM | 1.87 µM | 1.94 µM | inactive | 3.86 µM | inactive | inactive |  |  |  | inhibition [4]: Active
inactive |  | inactive | COc1cc2ncnc(Nc3ccc(F)c(Cl)c3)c2cc1OC(=O)[C@@H](O)CC(C)C |  |  |  |  |  |  |  |  |  |  | inactive | inactive | inactive | 
Active | inactive |  | COc1cc2ncnc(Nc3ccc(F)c(Cl)c3)c2cc1OS(=O)(=O)NC(=O)[C@@H](O)CC(C)C | 4.38 µM | 4.04 µM | 4.1 µM | 6.23 µM | 18.8 µM | 3.3 µM | inactive | 4.94 µM | inactive | inactive |  |  |  | inhibition [20]: Dose-dependent effect; Activity [21]: > 70%
inactive |  | inactive | COc1cc2ncnc(Nc3ccc(F)c(Cl)c3)c2cc1OC(=O)[C@@H](N)CC(C)C |  |  |  |  |  |  |  |  |  |  | inactive | inactive | inactive | 
Active |  | inactive | COc1cc2ncnc(Nc3ccc(F)c(Cl)c3)c2cc1OCCNC(=O)[C@@H](O)CC(C)C |  |  |  |  |  |  |  |  |  |  | inactive | inactive | inactive | 
